Measured values from ChEMBL document CHEMBL4411320, “Synthesis and anti-HCV activity of β-d-2'-deoxy-2'-α-chloro-2'-β-fluoro and β-d-2'-deoxy-2'-α-bromo-2'-β-fluoro nucleosides and their phosphoramidate prodrugs” (Bioorg Med Chem, 2019).

Assays:
Huh-7 = assay: (§1) Cytotoxicity against human HuH7 cells assessed as reduction in rRNA levels after 5 days by RT-PCR analysis; assay type: cell-based; details: huh-7, 120 h
How it was run: (§2)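 Huh-7 cells carrying a genotype 1b subgenomic HCV replicon were exposed to compounds at concentrations […]. Total RNA was then extracted and amplified to quantify both replicon HCV RNA (antiviral read-out) and cellular ribosomal RNA (cytotoxicity read-out), in the same cultures at the same time.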

CCRF-CEM = assay: (§3) Cytotoxicity against human CEM cells after 6 days by trypan blue exclusion method; assay type: cell-based; details: ccrf-cem, 144 h
PBMC = assay: (§4) Cytotoxicity against human PBMC after 6 days by trypan blue exclusion method; assay type: cell-based; details: pbmc, 144 h
Vero = assay: (§5) Cytotoxicity against African green monkey Vero cells after 3 days by hemocytometric method; assay type: cell-based; details: chlorocebus sabaeus, vero, 72 h
Hepatitis C virus = assay: Antiviral activity against HCV genotype 1b subgenomic replicon infected in human HuH7 clone B cells assessed as inhibition of viral RNA replication after 5 days by RT-PCR method; assay type: functional, organism-based, Hepacivirus hominis; details: subtype 1b, Huh-7, 120 h; how it was run: as §2
[1] = as §5; assay type: cell-based; details: chlorocebus sabaeus, Vero cells
[2] = as §1; assay type: cell-based, Huh-7; details: HuH7 cells; how it was run: as §2
[3] = as §3; assay type: cell-based, CCRF-CEM; details: CEM cells
[4] = as §4; assay type: cell-based; details: PBMC

Compound | CC50 (Huh-7) [µM] | CC50 (CCRF-CEM) [µM] | CC50 (PBMC) [µM] | CC50 (Vero) [µM] | EC50 (Hepatitis C virus) [µM] | EC90 (Hepatitis C virus) [µM] | CC50 at 72 h [1] [µM] | CC50 at 120 h [2] [µM] | CC50 at 144 h [3] [µM] | CC50 at 144 h [4] [µM]
Nc1ccn([C@@H]2O[C@H](CO)[C@@H](O)[C@@]2(F)Cl)c(=O)n1 | 12 | 11 | 9.3 | 63 | > 10 | – | – | – | – | –
O=c1ccn([C@@H]2O[C@H](CO)[C@@H](O)[C@@]2(F)Cl)c(=O)[nH]1 | > 100 | > 100 | > 100 | > 100 | > 10 | > 10 | – | – | – | –
Nc1ncnc2c1ncn2[C@@H]1O[C@H](CO)[C@@H](O)[C@@]1(F)Cl | > 100 | > 100 | > 100 | > 100 | > 10 | – | – | – | – | –
Nc1nc2c(ncn2[C@@H]2O[C@H](CO)[C@@H](O)[C@@]2(F)Cl)c(=O)[nH]1 | > 100 | > 100 | > 100 | > 100 | > 10 | > 10 | – | – | – | –
CC(C)OC(=O)[C@H](C)N[P@](=O)(OC[C@H]1O[C@@H](n2cnc3c(=O)[nH]c(N)nc32)[C@](F)(Br)[C@@H]1O)Oc1ccccc1 | > 100 | > 100 | > 100 | > 100 | > 10 | > 10 | – | – | – | –
O=c1ccn([C@@H]2O[C@H](CO)[C@@H](O)[C@@]2(F)Br)c(=O)[nH]1 | > 100 | > 100 | > 100 | > 100 | > 10 | > 10 | – | – | – | –
Nc1nc2c(ncn2[C@@H]2O[C@H](CO)[C@@H](O)[C@@]2(F)Br)c(=O)[nH]1 | > 100 | > 100 | > 100 | > 100 | > 10 | – | – | – | – | –
Nc1ccn([C@@H]2O[C@H](CO)[C@@H](O)[C@@]2(F)Br)c(=O)n1 | 2.9 | 3.2 | > 100 | 2.9 | 5.1 | > 10 | – | – | – | –
Nc1ncnc2c1ncn2[C@@H]1O[C@H](CO)[C@@H](O)[C@@]1(F)Br | > 100 | > 100 | > 100 | > 100 | > 10 | – | – | – | – | –
CC(C)OC(=O)[C@H](C)NP(=O)(OC[C@H]1O[C@@H](n2cnc3c(N)ncnc32)[C@](F)(Br)[C@@H]1O)Oc1ccccc1 (mixture of isomers) | 6.9 | 29 | 19 | 71 | > 10 | – | – | – | – | –
CC(C)OC(=O)[C@H](C)NP(=O)(OC[C@H]1O[C@@H](n2ccc(=O)[nH]c2=O)[C@](F)(Cl)[C@@H]1O)Oc1ccccc1 (mixture of isomers) | 1.3 | 90 | > 100 | > 100 | 0.9 | 3.7 | – | – | – | –
CC(C)OC(=O)[C@H](C)NP(=O)(OC[C@H]1O[C@@H](n2cnc3c(N)ncnc32)[C@](F)(Cl)[C@@H]1O)Oc1ccccc1 (mixture of isomers) | 1.6 | 15 | 26 | > 100 | 2.7 | ≥ 10 | – | – | – | –
CC(C)OC(=O)[C@H](C)NP(=O)(OC[C@H]1O[C@@H](n2ccc(=O)[nH]c2=O)[C@](F)(Br)[C@@H]1O)Oc1ccccc1 (mixture of isomers) | 8 | – | – | – | 0.4 | 2 | > 100 | – | – | –
CC(C)OC(=O)[C@H](C)NP(=O)(OC[C@H]1O[C@@H](n2ccc(N)nc2=O)[C@](F)(Br)[C@@H]1O)Oc1ccccc1 (mixture of isomers) | 6.8 | > 100 | > 100 | > 100 | 2.4 | ≥ 10 | – | – | – | –
CC(C)OC(=O)[C@H](C)NP(=O)(OC[C@H]1O[C@@H](n2ccc(N)nc2=O)[C@](F)(Cl)[C@@H]1O)Oc1ccccc1 (mixture of isomers) | 23 | > 100 | > 100 | > 100 | 0.7 | 3.4 | – | – | – | –
CC(C)OC(=O)[C@H](C)NP(=O)(OC[C@H]1O[C@@H](n2cnc3c(=O)[nH]c(N)nc32)[C@](F)(Cl)[C@@H]1O)Oc1ccccc1 (mixture of isomers) | > 100 | 84 | > 100 | > 100 | > 10 | – | – | – | – | –
CC(C)OC(=O)[C@H](C)N[P@](=O)(OC[C@H]1O[C@@H](n2ccc(=O)[nH]c2=O)[C@](C)(F)[C@@H]1O)Oc1ccccc1 [SOFOSBUVIR] | – | – | – | – | 0.05 | 0.37 | > 100 | > 100 | > 100 | > 100
